Results from ChEMBL document CHEMBL2069298, “Putative mycobacterial efflux inhibitors from the seeds of Aframomum melegueta” (J Nat Prod, 2012).
≈ marks a conversion by molar mass, not a printed value.

Experiments:
[1] = tested on: Mycolicibacterium smegmatis MC2 155; experiment: Inhibition of Multidrug resistance efflux pump in Mycobacterium smegmatis str. MC2 155 ATCC 700084 assessed as reduction in ciprofloxacin bromide MIC presence of test compound at 64 mg/L
How it was run: (§1)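 Broth dilution in MHB with strain mc2 155 from blood agar. Modulator at half its MHB MIC was included in the medium while the antibiotic or EtBr was serially diluted. Inoculum 5 × 10^5 cfu/mL. MTT read-out after 72 h at 37 °C. Value is the fold change in MIC.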

[2] = tested on: Mycolicibacterium smegmatis; experiment: Antimicrobial activity against Mycobacterium smegmatis str. MC2 155 ATCC 700084 incubated for 72 hrs in Mueller-Hinton broth medium by MTT assay; assay type: functional; details: MC2 155 ATCC 700084, 72 h
How it was run: (§2)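 M. smegmatis mc2 155 grown on Columbia blood agar with 5% horse blood at 37 °C. Compounds in DMSO, serially diluted in Mueller-Hinton broth or 7H9 T ADC. Inoculum set to McFarland 0.5, then 5 × 10^5 cfu/mL, mixed 1:1 with the dilutions. Read with MTT after 72 h at 37 °C. MIC is the lowest concentration inhibiting growth.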

[3] = tested on: Mycolicibacterium smegmatis; experiment: Antimicrobial activity against Mycobacterium smegmatis str. MC2 155 ATCC 700084 incubated for 72 hrs in 7H9 T medium supplemented with 10% Middlebrook ADC enrichment by MTT assay; assay type: functional; details: MC2 155 ATCC 700084, 72 h; how it was run: as §2
[4] = tested on: Mycolicibacterium smegmatis MC2 155; experiment: Inhibition of Multidrug resistance efflux pump in Mycobacterium smegmatis str. MC2 155 ATCC 700084 assessed as fractional inhibitory concentration index in presence of rifampicin
How it was run: (§3)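 Combination testing in MHB broth dilution against mc2 155. Either the modulator or the antibiotic (EtBr or rifampicin) was held in the medium while the partner was serially diluted. 5 × 10^5 cfu/mL inoculum, MTT read-out after 72 h at 37 °C. Fractional inhibitory concentration index derived from the combined MICs.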

[5] = tested on: Mycolicibacterium smegmatis MC2 155; experiment: Inhibition of Multidrug resistance efflux pump in Mycobacterium smegmatis str. MC2 155 ATCC 700084 assessed as reduction in ethambutol bromide MIC presence of test compound at 64 mg/L; how it was run: as §1
[6] = tested on: Mycolicibacterium smegmatis MC2 155; experiment: Inhibition of Multidrug resistance efflux pump in Mycobacterium smegmatis str. MC2 155 ATCC 700084 assessed as reduction in rifampicin bromide MIC presence of test compound at 64 mg/L; how it was run: as §1
[7] = tested on: Mycolicibacterium smegmatis MC2 155; experiment: Inhibition of Multidrug resistance efflux pump in Mycobacterium smegmatis str. MC2 155 ATCC 700084 assessed as reduction in isoniazid bromide MIC presence of test compound at 64 mg/L; how it was run: as §1
[8] = tested on: Mycolicibacterium smegmatis MC2 155; experiment: Inhibition of Multidrug resistance efflux pump in Mycobacterium smegmatis str. MC2 155 ATCC 700084 assessed as reduction in ethidium bromide MIC presence of test compound at 64 mg/L; how it was run: as §1
[9] = tested on: Mycolicibacterium smegmatis MC2 155; experiment: Inhibition of Multidrug resistance efflux pump in Mycobacterium smegmatis str. MC2 155 ATCC 700084 assessed as fractional inhibitory concentration index in presence of ethidium bromide; how it was run: as §3
[10] = tested on: Mycolicibacterium smegmatis MC2 155; experiment: Inhibition of Multidrug resistance efflux pump in Mycobacterium smegmatis str. MC2 155 ATCC 700084 assessed as increase in normalized ethidium bromide fluorescence efflux at 0.5 MIC level by fluorimetric assay (reference value: 0.581 +/- 0.051 ratio)
How it was run: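 Cells grown in 7H9 T ADC at 37 °C and loaded with 4 mg/L EtBr plus 256 mg/L verapamil. EtBr efflux followed fluorometrically in a microtiter plate with compounds at half their 7H9 T ADC MIC. Normalized fluorescence is the mean of the last 10 min of four assays, compared with the EtBr control.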

[11] = tested on: Mycolicibacterium smegmatis MC2 155; experiment: Inhibition of Multidrug resistance efflux pump in Mycobacterium smegmatis str. MC2 155 ATCC 700084 assessed as reduction in isoniazid bromide MIC presence of test compound at 16 mg/L; how it was run: as §1
[12] = tested on: Mycolicibacterium smegmatis MC2 155; experiment: Inhibition of Multidrug resistance efflux pump in Mycobacterium smegmatis str. MC2 155 ATCC 700084 assessed as increase in relative ethidium bromide fluorescence accumulation at 0.5 MIC level by fluorimetric assay (reference value: 6057.1 +/- 508.6 RFU)
How it was run: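 Cells grown in 7H9 T with 10% ADC at 37 °C. Compounds at half their 7H9 T ADC MIC, with 0.5 mg/L EtBr and 0.4% glucose at 37 °C. Fluorescence tracked in a microtiter plate until steady state. Relative fluorescence is the mean of the last 10 min of four assays, compared with the EtBr-only control.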

[13] = tested on: Mycolicibacterium smegmatis MC2 155; experiment: Inhibition of Multidrug resistance efflux pump in Mycobacterium smegmatis str. MC2 155 ATCC 700084 assessed as reduction in ethidium bromide MIC presence of test compound at 16 mg/L; how it was run: as §1
[14] = tested on: Mycolicibacterium smegmatis MC2 155; experiment: Inhibition of Multidrug resistance efflux pump in Mycobacterium smegmatis str. MC2 155 ATCC 700084 assessed as reduction in ethambutol bromide MIC presence of test compound at 16 mg/L; how it was run: as §1
[15] = tested on: Mycolicibacterium smegmatis MC2 155; experiment: Inhibition of Multidrug resistance efflux pump in Mycobacterium smegmatis str. MC2 155 ATCC 700084 assessed as reduction in ciprofloxacin bromide MIC presence of test compound at 16 mg/L; how it was run: as §1
[16] = tested on: Mycolicibacterium smegmatis MC2 155; experiment: Inhibition of Multidrug resistance efflux pump in Mycobacterium smegmatis str. MC2 155 ATCC 700084 assessed as reduction in rifampicin bromide MIC presence of test compound at 16 mg/L; how it was run: as §1
[17] = tested on: Mycolicibacterium smegmatis MC2 155; experiment: Inhibition of Multidrug resistance efflux pump in Mycobacterium smegmatis str. MC2 155 ATCC 700084 assessed as reduction in ethambutol bromide MIC presence of test compound at 32 mg/L; how it was run: as §1
[18] = tested on: Mycolicibacterium smegmatis MC2 155; experiment: Inhibition of Multidrug resistance efflux pump in Mycobacterium smegmatis str. MC2 155 ATCC 700084 assessed as reduction in rifampicin bromide MIC presence of test compound at 32 mg/L; how it was run: as §1
[19] = tested on: Mycolicibacterium smegmatis MC2 155; experiment: Inhibition of Multidrug resistance efflux pump in Mycobacterium smegmatis str. MC2 155 ATCC 700084 assessed as reduction in isoniazid bromide MIC presence of test compound at 32 mg/L; how it was run: as §1
[20] = tested on: Mycolicibacterium smegmatis MC2 155; experiment: Inhibition of Multidrug resistance efflux pump in Mycobacterium smegmatis str. MC2 155 ATCC 700084 assessed as reduction in ciprofloxacin bromide MIC presence of test compound at 32 mg/L; how it was run: as §1
[21] = tested on: Mycolicibacterium smegmatis MC2 155; experiment: Inhibition of Multidrug resistance efflux pump in Mycobacterium smegmatis str. MC2 155 ATCC 700084 assessed as reduction in ethidium bromide MIC presence of test compound at 32 mg/L; how it was run: as §1
[22] = (§4) Inhibition of Multidrug resistance efflux pump in Mycobacterium smegmatis str. MC2 155 ATCC 700084 assessed as increase in normalized ethidium bromide fluorescence efflux at 0.5 MIC level by fluorimetric assay; design: species or system Mycolicibacterium smegmatis MC2 155
[23] = tested on: Mycolicibacterium smegmatis MC2 155; experiment: as §4

Compound	fold change (FC) [1]	MIC [2] [µg/mL]	MIC [3] [µg/mL]	fractional inhibitory concentration index (FICI) [4]	fold change (FC) [5]	fold change (FC) [6]	fold change (FC) [7]	fold change (FC) [8]	fractional inhibitory concentration index (FICI) [9]	Ratio [10]	fold change (FC) [11]	RFU [12]	fold change (FC) [13]	fold change (FC) [14]	fold change (FC) [15]	fold change (FC) [16]	IC50 [22] [µM]	further results
CCCCC[C@H](O)C[C@@H](O)CCc1ccc(O)c(OC)c1	1	≥ 128	≥ 128	2	1	1	1	2	1									
CCCCc1ccc(CCc2ccc(O)c(OC)c2)o1		32 (≈ 117 µM)	≥ 128	0.19					0.19	0.778	4	17200	8	2	2	16		
CCCCCC(=O)CC(=O)CCc1ccc(O)c(OC)c1	2	128 (≈ 438 µM)	≥ 128	0.5	1	4	2	8	0.25	0.789		17800						
CCCCC[C@H](O)C[C@H](O)CCc1ccc(O)c(OC)c1	1	≥ 128	≥ 128	2	1	1	1	2	1									
CCCCCCC[C@H](O)CC(=O)CCc1ccc(O)c(OC)c1		64 (≈ 198 µM)	≥ 128	1					0.19	0.795		21900					83.1	fold change (FC) [17]: 2; fold change (FC) [18]: 2; fold change (FC) [19]: 2; fold change (FC) [20]: 2; fold change (FC) [21]: 8
CCCCC[C@H](O)CC(=O)CCc1ccc(O)c(OC)c1 [GINGEROL]	1	≥ 128	≥ 128	2	1	1	1	2	1									
CCCCC[C@H](O)CC(=O)CCc1ccc(OC)c(OC)c1	1	≥ 128	≥ 128	2	1	1	1	2	0.63	0.746		11800						
CCCCCCCC(=O)CCc1ccc(O)c(OC)c1		32 (≈ 115 µM)	≥ 128	0.5					0.25	0.793	4	24600	8	1	1	4	63.6	inhibition [23]: Dose-dependent effect
CCCCCCCC(O)CCc1ccc(O)c(OC)c1 (racemic)		32 (≈ 114 µM)	128 (≈ 456 µM)	0.75					0.38	0.792	1	24700	4	2	2	4	69.2	
